Calpain2 inh: inhibitors of pig calpain II. hit rate 0.37% among 220,000. inhibition, % at 16 µM. purified calpain II, fluorogenic peptide substrate, 30 min;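 active = inhibition above about 50%, limit read from the data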
Thrombin inh: thrombin (human) inhibition | alpha-thrombin, Boc-VPR-AMC fluorogenic substrate cleavage | inhibition, % at 5 µM | hit rate 0.26% among 220,000;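 active = inhibition at or above 40%; inactive = inhibition below 40%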;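 note: 0% = enzyme with no compound and 100% = wells without enzyme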
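Test system: human alpha-thrombin protein / Dosing: one concentration per compound, 5 µM, with 0.2% DMSO / Medium: pH 7.5 Tris-saline with Tween 20 / Benchmarks: no-compound enzyme wells and no-enzyme blanks / Read-out basis: percent inhibition of thrombin substrate cleavage / Timing: reaction at room temperature / Measured by: fluorescence, ex 355 nm, em 460 nm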
FXIa inh: blocks human coagulation factor XIa protease activity | purified FXIa, Boc-Glu-Ala-Arg-AMC fluorogenic substrate | hit rate 0.14% among 220,000 | inhibition, % at 5 µM | AID 798 | P03951;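 active = inhibition of at least 40%; inactive = inhibition below 40%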;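 note: fluorescence of freed AMC excited at 355 nm; 0% = enzyme without compound and 100% = no enzyme blank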
Furin inhibitor: inhibitors of human furin; inhibition, % at 20 µM or 30 µM; AID 463115; hit rate 0.061% among 220,000; purified furin, fluorogenic substrate cleavage; P09958; in the data active = inhibition above about 25%
hK5 inh: inhibitors of human kallikrein 5; Q9Y337; inhibition, % at 5 µM; recombinant hK5, fluorogenic AMC substrate cleavage; hit rate 0.59% among 210,000;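 active = inhibition of 40% or more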;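 note: 0% = enzyme controls without compound and 100% = no-enzyme blanks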
Target sequence (Q9Y337 67-293 limits assumed): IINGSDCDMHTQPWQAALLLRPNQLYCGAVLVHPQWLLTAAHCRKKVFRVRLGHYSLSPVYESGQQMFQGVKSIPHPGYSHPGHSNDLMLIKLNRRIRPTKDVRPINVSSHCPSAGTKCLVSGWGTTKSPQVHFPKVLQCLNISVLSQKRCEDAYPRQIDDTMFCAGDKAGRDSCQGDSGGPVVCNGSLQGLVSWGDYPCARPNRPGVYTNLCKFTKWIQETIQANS
FXIIa inh: inhibitors of human coagulation factor XIIa | AID 800 | P00748 | hit rate 0.3% among 220,000 | inhibition, % at 5 µM | purified FXIIa, Boc-QGR-AMC fluorogenic substrate, 2 h; in the data active = inhibition above about 40%;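 note: 0% = enzyme with no compound and 100% = blank without enzyme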
Starred values were filed as active, the others as inactive; i = inactive; nt = no result shown. This is a sample that favours compounds with a hit; in the whole collection about 1.4% have one here.

SMILES	Calpain2 inh	Thrombin inh	FXIa inh	Furin inhibitor	hK5 inh	FXIIa inh
CC(C)(C)NC(=O)C(c1ccco1)N(Cc1ccc(F)cc1)C(=O)c1snc(C(N)=O)c1N (stereo not given)	-161	-4	-5	-14	-32	4
CN(C)S(=O)(=O)c1ccc2c(c1)nc(CCC(=O)NCC1CCCCC1)n2C	-17	-2	-3	-19	-5	17
CCC(C)C(NC(=O)c1ccc(Cl)cc1)C(=O)Nc1cccnc1 (stereo not given)	102*	-9	-4	-9	-5	4
O=C(c1cnn(C(=O)c2ccc(O)cc2)c1)c1ccccc1O	-27	12	2	-6	42*	18
Cn1c(=O)cc(OCCCC(=O)NC2CCCC2)c2ccccc21	4	17	17	-8	70*	23
O=C(/C=C/c1cccs1)N1CCN(c2ccc(F)cc2)CC1	5	1	2	0	3	12
CSc1ncccc1C(=O)Nc1ccc(S(=O)(=O)NC2=NCCCCC2)cc1	-12	3	4	-25	4	13
O=C(O)CN1C(=O)/C(=C/c2ccc(N3CCCCC3)o2)SC1=S	19	8	23	1	45*	72*
COc1ccc(CSc2n[nH]c(C)n2)cc1[N+](=O)[O-]	23	24	-3	-17	48*	11
Cc1[nH]c2ccccc2c1/C=C/c1nc2ccccc2c(=O)n1CCO	-33	-12	-2	-8	-3	-2
Cc1cccc(N/C=C/C(=C(C#N)C#N)N(C)C)c1	60*	0	9	-16	-16	9
CCNc1nc(SCC(=O)OC)nc(N2CCOCC2)n1	-34	-7	-16	-19	-12	3
COc1ccc(Nc2nc(=O)c3cc([N+](=O)[O-])ccc3s2)cc1	60*	-6	-1	-25	-2	6
CCCNC(=O)c1cccc(Cn2cc(Br)c([N+](=O)[O-])n2)c1	31	11	9	-18	41*	39
Cc1c(Cl)cccc1NC(=O)CNCc1ccccc1F	3	-3	-5	-20	-1	5
COCc1nc2ccccc2n1Cc1ccc(Br)cc1	57*	-4	-15	-17	10	3
CCOc1cc(C(=O)Nc2ccc(S(=O)(=O)Nc3cc(C)on3)cc2)cc(OCC)c1OCC	-81	4	2	-10	-5	16
COc1ccc(Cl)cc1NC(=O)Nn1cnnc1	-2	-5	-20	-19	5	4
CCC1CCCCN1C(=O)c1ccc(OC2CCN(C(=O)C3CC3)CC2)cc1 (stereo not given)	57*	1	12	-7	nt	15
CC(C)(C)C(=O)Nc1ccc(C(=O)N/N=C/c2ccccc2OC(=O)c2ccccc2)cc1	12	-3	60*	-22	11	-1
O=C(CSc1nnc2ccccn12)Nc1ccc(S(=O)(=O)N2CCOCC2)cc1	-4	2	-5	-7	-8	5
Cn1nccc1NC(=O)Nc1cccc(Cl)c1	-24	-2	2	-27	2	13
O=C(NN=C1CCCCCCC1)c1ccc2ccccc2n1	14	nt	2	-18	-3	2
COc1ccc(C2=[N+](C)CCn3cccc32)c(OC)c1	33	25	5	0	35	69*
NNC(=O)c1cccc(Cn2cc(Br)c([N+](=O)[O-])n2)c1	-4	-2	1	-10	1	6
SMILES	Calpain2 inh	Thrombin inh	FXIa inh	Furin inhibitor	hK5 inh	FXIIa inh
COC(=O)Nc1[nH]ncc1[N+](=O)[O-]	-26	-12	-6	-20	-6	2
CCOC(=O)c1sc2ncn(/N=C/c3ccc(O)cc3)c(=O)c2c1C	7	25	49*	-5	27	26
Cc1ccc(OCC(=O)NNC(=O)C(C)Sc2ncnc3sc(C)c(C)c23)cc1 (stereo not given)	91*	-2	-7	-19	-167	9
O=C(Nc1cccc(-c2nnn(CC(=O)N3CCc4ccccc4C3)n2)c1)C1CCC1	-46	-3	-2	-11	-23	4
COc1ccc(Nc2nc(N)c([N+](=O)[O-])c(NCc3ccccc3)n2)cc1	25	1	4	1	3	12
CCn1c(C(=O)Nc2ccsc2C(=O)OC)cc2sc(Cl)cc21	-11	5	-1	-28	46*	-5
COc1ccc(OC)c(CC(NC(C)=O)C(=O)NC2CCN(c3cc(C)nc4ncnn34)CC2)c1 (stereo not given)	-3	-4	-6	-26	-9	0
CNC(=S)Nc1cccc(C(=O)OC)c1	17	9	5	-6	51*	32
O=C(O)/C=C/C(=O)Nc1cc(F)ccc1F	-13	-9	0	-10	-1	3
COc1ccc(S(=O)(=O)NC(C)C(=O)Nc2cccc(C(C)=O)c2)cc1 (stereo not given)	33	47*	-14	-4	-10	4
COc1ccccc1C(=O)n1nc(-c2cccnc2)nc1NCc1ccccc1	-2	nt	15	-14	0	3
CCOC(=O)/C(=C\c1cccc(O)c1)c1nc2sc(C)c(C)c2c(=O)[nH]1	17	3	10	4	-18	13
Cc1cccc(-n2c(CCCN3C(=O)c4ccccc4C3=O)nc3ccccc3c2=O)n1	-2	30	0	-21	152*	-8
Cc1nc2ccccc2c(=O)n1NC(=O)c1cc(Br)ccc1Cl	9	51*	47*	-2	43*	22
COc1ccc2c(c1)C(c1ccc(N3CCOCC3)cc1)=NNC(c1cccnc1)=N2	31	28	7	-5	94*	13
COC(=O)c1ccc(Oc2ccc(C(F)(F)F)cn2)cc1	27	-5	-1	-12	1	6
O=C(CN1CC[n+]2c(-c3cccs3)csc21)c1ccc(-c2ccccc2)cc1	58*	3	-3	-14	-10	-2
O=C(Oc1ccc2c(-c3ccccc3)cc(=O)oc2c1)C1CCCCC1	56*	-10	4	-1	-12	8
CCN1CCN(CC(=O)Nc2cc(C)on2)CC1	12	3	46*	-6	42*	27
O=[N+]([O-])c1cncc([N+](=O)[O-])c1Nc1ccccc1Cl	17	12	30	-6	16	44*
COc1ccccc1C(=O)NC(C)C(c1cccs1)N1CCOCC1 (stereo not given)	34	11	-4	31*	-21	-2
CN(C)CCNC(=O)c1ccc(Sc2ccc(Br)cc2)c([N+](=O)[O-])c1	-9	-2	1	-11	6	9
O=C(Cc1ccccc1)c1c[nH]c(C(=O)NC2CCCC2)c1	24	-15	-6	-19	-2	-1
CC(=O)Nc1cccc(NC(=O)C2CCCN2C(=O)Nc2cccc(C)c2)c1 (stereo not given)	13	15	12	-26	41*	11

Screens deposited in PubChem BioAssay by several laboratories.
